How the values were obtained:
Assay type in all cases: functional
[1] = Growth inhibition of human HOP92 cells at 10 uM after 48 hrs by sulforhodamine B assay; details: HOP-92, 48 h, read-out: GI
How it was run: (§1)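 Run at NCI on the 60-line panel. Cells grown in RPMI 1640 with 5% FBS and 2 mM L-glutamine, plated at 5000–40,000 cells/well by doubling time, and held 24 h at 37 °C before dosing. Drug (DMSO stock) given at a single final 10 µM in triplicate wells for 48 h. Adherent cells fixed with cold TCA (10% final), suspension cells with 16% TCA. SRB stain read at 515 nm. Percent growth from Tz, C and Ti.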

[2] = Growth inhibition of human OVCAR8 cells at 10 uM after 48 hrs by sulforhodamine B assay; details: OVCAR-8, 48 h, read-out: GI; how it was run: as §1
[3] = Growth inhibition of human NCI-ADR-RES cells at 10 uM after 48 hrs by sulforhodamine B assay; details: read-out: GI; how it was run: as §1
U-251 = assay: Growth inhibition of human U251 cells at 10 uM after 48 hrs by sulforhodamine B assay; details: U-251, 48 h, read-out: GI
How it was run: (§2)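 NCI-60 panel, adherent cells grown in RPMI 1640 with 5% FBS and 2 mM L-glutamine, plated at 5000–40,000 cells/well and preincubated 24 h at 37 °C, 5% CO2. 10 µM final compound from DMSO stock, triplicate wells, 48 h. Fixed with cold TCA (10% final, 60 min, 4 °C) and stained with 0.4% SRB. Absorbance read at 515 nm; growth calculated against time-zero and control wells.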

[4] = Growth inhibition of human LOXIMVI cells at 10 uM after 48 hrs by sulforhodamine B assay; details: LOX IMVI, read-out: GI; how it was run: as §1
SK-MEL-5 = assay: Growth inhibition of human SK-MEL-5 cells at 10 uM after 48 hrs by sulforhodamine B assay; details: SK-MEL-5, 48 h, read-out: GI; how it was run: as §1
T47D = assay: Growth inhibition of human T47D cells at 10 uM after 48 hrs by sulforhodamine B assay; details: read-out: GI; how it was run: as §2
[5] = Growth inhibition of human UO31 cells at 10 uM after 48 hrs by sulforhodamine B assay; details: UO-31, 48 h, read-out: GI; how it was run: as §2
[6] = Growth inhibition of human SW620 cells at 10 uM after 48 hrs by sulforhodamine B assay; details: SW-620, 48 h, read-out: GI; how it was run: as §2
HT-29 = assay: Growth inhibition of human HT-29 cells at 10 uM after 48 hrs by sulforhodamine B assay; details: HT-29, 48 h, read-out: GI; how it was run: as §1
[7] = Growth inhibition of human SNB75 cells at 10 uM after 48 hrs by sulforhodamine B assay; details: SNB-75, 48 h, read-out: GI; how it was run: as §1
[8] = Growth inhibition of human MOLT4 cells at 10 uM after 48 hrs by sulforhodamine B assay; details: MOLT-4, 48 h, read-out: GI; how it was run: as §1
[9] = Growth inhibition of human TK10 cells at 10 uM after 48 hrs by sulforhodamine B assay; details: TK-10, 48 h, read-out: GI; how it was run: as §2
[10] = Growth inhibition of human HCC2998 cells at 10 uM after 48 hrs by sulforhodamine B assay; details: HCC 2998, 48 h, read-out: GI; how it was run: as §1
[11] = Growth inhibition of human HOP62 cells at 10 uM after 48 hrs by sulforhodamine B assay; details: HOP-62, 48 h, read-out: GI; how it was run: as §1
[12] = Growth inhibition of human COLO205 cells at 10 uM after 48 hrs by sulforhodamine B assay; details: COLO 205, 48 h, read-out: GI; how it was run: as §1
MCF7 = assay: Growth inhibition of human MCF7 cells at 10 uM after 48 hrs by sulforhodamine B assay; details: MCF7, 48 h, read-out: GI; how it was run: as §1
ACHN = assay: Growth inhibition of human ACHN cells at 10 uM after 48 hrs by sulforhodamine B assay; details: read-out: GI; how it was run: as §1
SK-MEL-28 = assay: Growth inhibition of human SK-MEL-28 cells at 10 uM after 48 hrs by sulforhodamine B assay; details: SK-MEL-28, 48 h, read-out: GI; how it was run: as §1
M14 = assay: Growth inhibition of human M14 cells at 10 uM after 48 hrs by sulforhodamine B assay; details: M14, 48 h, read-out: GI; how it was run: as §1
SN12C = assay: Growth inhibition of human SN12C cells at 10 uM after 48 hrs by sulforhodamine B assay; details: read-out: GI; how it was run: as §1
[13] = Growth inhibition of human SNB19 cells at 10 uM after 48 hrs by sulforhodamine B assay; details: SNB-19, 48 h, read-out: GI; how it was run: as §1
MDA-MB-468 = assay: Growth inhibition of human MDA-MB-468 cells at 10 uM after 48 hrs by sulforhodamine B assay; details: MDA-MB-468, 48 h, read-out: GI; how it was run: as §1
SR = assay: Growth inhibition of human SR cells at 10 uM after 48 hrs by sulforhodamine B assay; details: read-out: GI
How it was run: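 NCI-60 screen. Cells were grown in RPMI 1640 with 5% FBS and 2 mM L-glutamine, plated at 5000–40,000 cells/well and held 24 h at 37 °C, 5% CO2. Single 10 µM final dose from DMSO stock, triplicate wells, 48 h. Settled cells were fixed with 80% TCA (16% final) and stained with 0.4% SRB. Dye was solubilized in 10 mM Tris and read at 515 nm. Growth was calculated against time-zero and untreated wells.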

NCI-H322M = assay: Growth inhibition of human NCI-H322M cells at 10 uM after 48 hrs by sulforhodamine B assay; details: read-out: GI; how it was run: as §1
[14] = Growth inhibition of human OVCAR3 cells at 10 uM after 48 hrs by sulforhodamine B assay; details: OVCAR-3, 48 h, read-out: GI; how it was run: as §1
MDA-MB-435 = assay: Growth inhibition of human MDA-MB-435 cells at 10 uM after 48 hrs by sulforhodamine B assay; details: MDA-MB-435, 48 h, read-out: GI; how it was run: as §1
A549 = assay: Growth inhibition of human A549 cells at 10 uM after 48 hrs by sulforhodamine B assay; details: A549, 48 h, read-out: GI; how it was run: as §1
[15] = Growth inhibition of human UACC62 cells at 10 uM after 48 hrs by sulforhodamine B assay; details: UACC-62, 48 h, read-out: GI; how it was run: as §2
[16] = Growth inhibition of human DU145 cells at 10 uM after 48 hrs by sulforhodamine B assay; details: DU-145, 48 h, read-out: GI; how it was run: as §1
[17] = Growth inhibition of human SF539 cells at 10 uM after 48 hrs by sulforhodamine B assay; details: SF-539, 48 h, read-out: GI; how it was run: as §1
[18] = Growth inhibition of human UACC257 cells at 10 uM after 48 hrs by sulforhodamine B assay; details: UACC-257, 48 h, read-out: GI; how it was run: as §2
K562 = assay: Growth inhibition of human K562 cells at 10 uM after 48 hrs by sulforhodamine B assay; details: K562, 48 h, read-out: GI; how it was run: as §1
[19] = Growth inhibition of human SF295 cells at 10 uM after 48 hrs by sulforhodamine B assay; details: SF-295, 48 h, read-out: GI; how it was run: as §1

| Structure (SMILES) | inhibition of growth at 10 µM [1] | inhibition of growth at 10 µM [2] | inhibition of growth at 10 µM [3] | inhibition of growth at 10 µM (U-251) | inhibition of growth at 10 µM [4] | inhibition of growth at 10 µM (SK-MEL-5) | inhibition of growth at 10 µM (T47D) | inhibition of growth at 10 µM [5] | inhibition of growth at 10 µM [6] | inhibition of growth at 10 µM (HT-29) | inhibition of growth at 10 µM [7] | inhibition of growth at 10 µM [8] | inhibition of growth at 10 µM [9] | inhibition of growth at 10 µM [10] | inhibition of growth at 10 µM [11] | inhibition of growth at 10 µM [12] | inhibition of growth at 10 µM (MCF7) | inhibition of growth at 10 µM (ACHN) | inhibition of growth at 10 µM (SK-MEL-28) | inhibition of growth at 10 µM (M14) | other results |
| --- | --- | --- | --- | --- | --- | --- | --- | --- | --- | --- | --- | --- | --- | --- | --- | --- | --- | --- | --- | --- | --- |
| COc1ccc(Cc2nnc(Nc3cccc(OC)c3)c3ccccc23)cc1 | 53% | < 30% | 30% | < 30% | < 30% | < 30% | 30% | 57% | < 30% | < 30% | 41% | < 30% | < 30% | < 30% | 35% | < 30% | < 30% | < 30% | < 30% | < 30% | inhibition of growth at 10 µM (SN12C): < 30%; inhibition of growth at 10 µM [13]: 30%; inhibition of growth at 10 µM (MDA-MB-468): < 30%; inhibition of growth at 10 µM (SR): 35%; inhibition of growth at 10 µM (NCI-H322M): < 30%; inhibition of growth at 10 µM [14]: < 30%; inhibition of growth at 10 µM (MDA-MB-435): < 30%; inhibition of growth at 10 µM (A549): < 30%; inhibition of growth at 10 µM [15]: < 30%; inhibition of growth at 10 µM [16]: < 30%; inhibition of growth at 10 µM [17]: < 30%; inhibition of growth at 10 µM [18]: < 30%; inhibition of growth at 10 µM (K562): < 30%; inhibition of growth at 10 µM [19]: < 30% |
| COc1ccc(Cc2nnc(Nc3ccc(Cl)c(C(F)(F)F)c3)c3ccccc23)cc1 | 58% | 40% | 50% | 59% | < 30% | < 30% | 59% | 63% | < 30% | 48% | < 30% | 69% | 40% | 42% | < 30% | < 30% | 48% | 45% | < 30% | 48% | inhibition of growth at 10 µM (SN12C): 46%; inhibition of growth at 10 µM [13]: 43%; inhibition of growth at 10 µM (MDA-MB-468): 54%; inhibition of growth at 10 µM (SR): 43%; inhibition of growth at 10 µM (NCI-H322M): 37%; inhibition of growth at 10 µM [14]: 59%; inhibition of growth at 10 µM (MDA-MB-435): < 30%; inhibition of growth at 10 µM (A549): 62%; inhibition of growth at 10 µM [15]: 41%; inhibition of growth at 10 µM [16]: 37%; inhibition of growth at 10 µM [17]: 42%; inhibition of growth at 10 µM [18]: < 30%; inhibition of growth at 10 µM (K562): 60%; inhibition of growth at 10 µM [19]: 49% |
